Active and inactive are the calls of the source. The calls are words filed in the database; no cut-off is given here.

These results are taken from ChEMBL document CHEMBL1146887 (J Med Chem, 2006).

In experiment [1] the target is Opioid receptors; delta & kappa (Homo sapiens) (UniProt P41145+P41143). The experiment in a line: Selectivity for human cloned delta opioid receptor over kappa opioid receptor. It counts as protein assay. In short, it runs like this: (§1)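 Ratios of Ke values from [³⁵S]GTPγS antagonism assays at cloned human µ, δ and κ receptors in CHO membranes, each run with 10 µM GDP final against DAMGO, DPDPE or U69593 agonist curves.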
Chain of Opioid receptors; delta & kappa (Homo sapiens) (P41143 whole entry, looked up): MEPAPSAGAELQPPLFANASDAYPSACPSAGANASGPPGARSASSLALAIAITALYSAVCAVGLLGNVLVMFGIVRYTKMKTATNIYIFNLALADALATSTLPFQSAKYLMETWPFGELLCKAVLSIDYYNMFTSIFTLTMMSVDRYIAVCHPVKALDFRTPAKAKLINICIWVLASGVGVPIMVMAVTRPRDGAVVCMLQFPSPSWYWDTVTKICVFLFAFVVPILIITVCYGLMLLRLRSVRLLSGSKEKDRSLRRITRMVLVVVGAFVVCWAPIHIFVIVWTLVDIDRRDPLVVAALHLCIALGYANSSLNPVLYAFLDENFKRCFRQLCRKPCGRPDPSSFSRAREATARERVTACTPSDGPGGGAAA
Chain of Opioid receptors; delta & kappa (Homo sapiens) (P41145 whole entry, looked up): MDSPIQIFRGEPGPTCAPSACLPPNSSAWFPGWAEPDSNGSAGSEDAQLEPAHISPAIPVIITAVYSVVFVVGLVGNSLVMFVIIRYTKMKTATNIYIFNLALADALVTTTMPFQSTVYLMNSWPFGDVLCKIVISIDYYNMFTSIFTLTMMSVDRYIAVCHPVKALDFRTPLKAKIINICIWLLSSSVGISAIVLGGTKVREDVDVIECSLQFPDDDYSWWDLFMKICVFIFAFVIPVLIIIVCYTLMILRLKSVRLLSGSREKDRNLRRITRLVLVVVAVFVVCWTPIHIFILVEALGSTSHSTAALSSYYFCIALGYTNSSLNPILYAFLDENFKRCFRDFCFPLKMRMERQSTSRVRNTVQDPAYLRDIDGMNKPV

The target of experiment [2] is Mu-type opioid receptor (Homo sapiens) (UniProt P35372). The experiment in a line: Antagonist activity at human cloned mu opioid receptor expressed in CHO cells assessed as inhibition of DAMGO-stimulated [35S]GTP-gamma-S binding in presence of 10 uM GDP. It counts as functional, cell-based. In short, it runs like this: (§2)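 Membranes of CHO cells expressing cloned human receptor (0.4-0.6 pmol/mg), 20-40 µg protein, with 0.5 nM [³⁵S]GTPγS, 10 µM GDP final, 1% DMSO, in 20 mM Hepes pH 7.4, 100 mM NaCl, 10 mM MgCl₂; 1 h room temperature. Agonist curves (seven concentrations, 0.32-32 000 nM) ± one test concentration (µ 3-300, δ 1-50, κ 50-300 nM). Filtration over GF/B, scintillation counting; Ke as mean ± SE, ≥3 experiments.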
Chain of Mu-type opioid receptor (Homo sapiens) (P35372 whole entry): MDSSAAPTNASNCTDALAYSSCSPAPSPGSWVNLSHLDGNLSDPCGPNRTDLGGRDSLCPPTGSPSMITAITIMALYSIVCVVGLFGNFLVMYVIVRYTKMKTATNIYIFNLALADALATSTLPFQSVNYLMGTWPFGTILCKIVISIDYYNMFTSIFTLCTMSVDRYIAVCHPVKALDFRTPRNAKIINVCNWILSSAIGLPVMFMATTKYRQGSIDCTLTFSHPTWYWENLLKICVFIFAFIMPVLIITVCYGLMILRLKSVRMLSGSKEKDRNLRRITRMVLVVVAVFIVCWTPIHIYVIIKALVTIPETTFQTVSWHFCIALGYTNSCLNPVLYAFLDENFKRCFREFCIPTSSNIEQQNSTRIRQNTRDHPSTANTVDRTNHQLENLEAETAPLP
In general terms: GTPγS is a poorly hydrolysed GTP analogue; its binding reports G protein activation.

The target of experiment [3] is T1, Delta-type opioid receptor (Homo sapiens, UniProt P41143). Nature of the experiment: Inverse agonist activity at human cloned delta opioid receptor expressed in CHO cells assessed as […] [35S]GTP-gamma-S binding in presence of 1 uM GDP relative to control. The class given is functional, cell-based. Details: scale not given: the % may be the effect or the level left.
T1 sequence (P41143 whole entry): as the sequence (P41143 whole entry, looked up) above

In experiment [4] the target is T1, Delta-type opioid receptor. Nature of the experiment: Inverse agonist activity at human cloned delta opioid receptor expressed in CHO cells assessed as […] [35S]GTP-gamma-S binding in presence of 1 uM GDP. It counts as functional, cell-based.
The target of experiment [5] is Kappa-type opioid receptor (Homo sapiens) (UniProt P41145). Nature of the experiment: Intrinsic activity at kappa opioid receptor in presence of 1 uM GDP. It counts as functional.
Chain of Kappa-type opioid receptor (Homo sapiens) (P41145 whole entry): as the sequence (P41145 whole entry, looked up) above
Experiment [6] has the same target. The experiment in a line: Antagonist activity at human cloned kappa opioid receptor expressed in CHO cells assessed as inhibition of U69593-stimulated [35S]GTPgammaS binding in presence of 10 uM GDP. It counts as functional, cell-based. In short, it runs like this:
as §2

In experiment [7] the target is Opioid receptors; mu & delta (Homo sapiens) (UniProt P41143+P35372). Nature of the experiment: Selectivity for human cloned delta opioid receptor over mu opioid receptor. It counts as protein assay. The method in brief: as §1
Chain of Opioid receptors; mu & delta (Homo sapiens) (P35372 whole entry, looked up): as the sequence (P35372 whole entry) above
Chain of Opioid receptors; mu & delta (Homo sapiens) (P41143 whole entry, looked up): as the sequence (P41143 whole entry, looked up) above
The target of experiment [8] is T1, Delta-type opioid receptor. The experiment in a line: Agonist activity at delta opioid receptor at 31.6 uM. The class given is functional.
The target in experiment [9] is T1, Delta-type opioid receptor. Nature of the experiment: Antagonist activity at human cloned delta opioid receptor expressed in CHO cells assessed as inhibition of DPDPE-stimulated [35S]GTP-gamma-S binding in presence of 10 uM GDP. It counts as functional, cell-based. The method in brief:
as §2

For experiment [10], the target named is Mu-type opioid receptor (Homo sapiens) (UniProt P35372). The experiment in a line: Intrinsic activity at mu opioid receptor in presence of 1 uM GDP. It counts as functional.

As to `C[C@H]1CN(C/C=C/c2ccccc2)[C@@H]2C[C@@H](NC(=O)C(C)(C)c3ccccc3)C[C@@]1(c1cccc(O)c1)C2`, the figures for the Ratio Ke in [1] and in [7] were 20 and 2.4, respectively. Besides, the Ke in experiment [2] was determined as 1.9 nM; in experiment [6] it was 15.8 nM; in experiment [9], 0.81 nM. In experiment [3], the Activity was 78%. Also, the IC50 (as a rule, the concentration at which inhibition is half-maximal) in [4] was 0.72 nM. Also, the result in experiment [5], in [8] and in [10] was inactive.
As to `C[C@@H](C(=O)N[C@@H]1C[C@@H]2C[C@](c3cccc(O)c3)(C1)[C@@H](C)CN2CCCc1ccccc1)c1ccccc1`, the Ratio Ke in experiment [1] was found to be 58; in experiment [7], 69. For the same compound, the Ke in experiment [2] amounted to 9.6 nM; in experiment [6], 8.1 nM; in [9], 0.14 nM. In addition, the Activity in [3] stood at 78%. Further, the IC50 in [4] was 0.15 nM. Besides, the outcome in experiment [5], in experiment [8] and in experiment [10] was inactive.
In the case of `C[C@H]1CN(CCCc2ccccc2)[C@@H]2C[C@@H](NC(=O)C3(c4ccc(F)cc4)CCCC3)C[C@@]1(c1cccc(O)c1)C2`, the Ratio Ke in experiment [1] was found to be 17; in [7] it was 35. Also, the Ke in [2] came to 9.1 nM; in experiment [6] it was 4.5 nM; in experiment [9], 0.26 nM. In [3], the Activity was found to be 72%. Moreover, in experiment [4], the IC50 worked out at 0.45 nM. Also, the result in experiment [5], in [8] and in experiment [10] was inactive.
As to `C[C@H]1CN(CCCc2ccccc2)[C@@H]2C[C@@H](NC(=O)C3(c4ccc5ccccc5c4)CCCC3)C[C@@]1(c1cccc(O)c1)C2`, the Ratio Ke is 75 in experiment [1] and 47 in experiment [7]. For the same compound, the Ke is 35 nM in experiment [2], 56.1 nM in experiment [6] and 0.75 nM in experiment [9]. Further, the Activity in [3] stood at 69%. Further, the IC50 in experiment [4] stood at 7.7 nM. The result in [5], in [8] and in [10] was inactive.
